Compound activity (PubChem)
In the library only some 2.3% were active in any assay of this set; here they are far more common.
Tn6 DDE FP: inhibitors of Tn6 peptide binding to human fibrin DD(E) | P02675 | Fibrin DD(E) TRITC-Tn6 fluorescence polarization displacement | inhibition, % at 8.3 µM | hit rate 0.21% among 370,000;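 active means inhibition above a per-campaign cutoff: mean of compounds within control limits plus 3 SD, cut at about 15% in these data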
ADAM17 inh: inhibitors of human ADAM17. recombinant ADAM17, EDANS/DABCYL FRET peptide cleavage. inhibition, % at 6.95 µM. hit rate 0.83% among 370,000;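 active means inhibition above the mean of compounds lying between control limits plus 3 SD, set per campaign, cut at about 8.5% in these data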
ADAM10 inh: ADAM10 inhibition, QFRET primary screen | hit rate 0.62% among 370,000 | recombinant ADAM10, EDANS/DABCYL FRET peptide cleavage, 3 h | inhibition, % at 7 µM;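 active means inhibition above a per-campaign cutoff equal to the mean of compounds falling between control-based bounds plus 3 SD, cut at about 20% in these data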
Target sequence (O14672 214-748 limits assumed): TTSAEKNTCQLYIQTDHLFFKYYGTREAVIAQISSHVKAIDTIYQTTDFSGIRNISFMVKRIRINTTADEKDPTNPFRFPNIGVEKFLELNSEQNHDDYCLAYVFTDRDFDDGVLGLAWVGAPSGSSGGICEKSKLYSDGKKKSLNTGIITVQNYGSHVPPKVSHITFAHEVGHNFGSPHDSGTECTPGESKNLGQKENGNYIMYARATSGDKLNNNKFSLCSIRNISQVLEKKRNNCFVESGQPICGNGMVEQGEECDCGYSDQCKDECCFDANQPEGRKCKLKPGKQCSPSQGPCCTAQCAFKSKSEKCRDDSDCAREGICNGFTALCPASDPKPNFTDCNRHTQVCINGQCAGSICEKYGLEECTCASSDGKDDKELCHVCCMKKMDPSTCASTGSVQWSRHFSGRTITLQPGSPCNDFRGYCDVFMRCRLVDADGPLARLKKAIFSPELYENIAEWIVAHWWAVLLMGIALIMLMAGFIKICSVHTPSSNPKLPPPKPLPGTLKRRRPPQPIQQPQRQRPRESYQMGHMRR
PLC-beta3 inh: blocks human PLC-beta3 enzyme activity. AID 720704. inhibition, % at 12.2 µM. Purified PLC-beta3, fluorogenic substrate, fluorescence. hit rate 0.18% among 370,000. Q01970; in the data active means inhibition above about 11%
DDE Tn7 FP inh: inhibitors of Tn7 peptide binding to human fibrin DD(E); hit rate 0.13% among 370,000; FP displacement of FITC-Tn7 peptide from fibrin DD(E); 0% = median of compound wells per plate; P02675; inhibition, % at 8.3 µM;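 active means inhibition above the mean of compounds falling within the control limits plus 3 SD of them, cut at about 14% in these data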
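Test system – human fibrin DD(E) · Times – 10 min preincubation, 3 h with tracer, room temperature · Detection – fluorescence polarization of the labelled Tn7 tracer · Measure – percent inhibition normalized to high-control wells · Benchmarks – high control wells with 10 µM unlabelled Aha-Tn7 peptide (full inhibition) · Repeats – singlicate testing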
PLCg1 inh: PLC-gamma1 (human) inhibition, primary screen; inhibition, % at 12.2 µM; purified PLC-gamma1, fluorogenic substrate, fluorescence; hit rate 0.84% among 370,000; in the data active means inhibition above about 9.5%
ADAM10 ctr: inhibits human ADAM10 in ADAM17 exosite counter-screen. shares compounds with ADAM17 inh. inhibition, % at 6.95 µM. hit rate 47% among 2,900. recombinant ADAM10, EDANS/DABCYL FRET peptide cleavage, 3 h. AID 743256;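 active means mean inhibition over the triplicate runs exceeds the activity threshold set in the earlier primary screen, cut at about 20% in these data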
ADAM17 confirm: human ADAM17 inhibition, confirmation; shares compounds with ADAM17 inh; recombinant ADAM17, EDANS/DABCYL QFRET peptide cleavage; inhibition, % at 6.95 µM; hit rate 65% among 2,900; AID 743257;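 active means mean inhibition across replicates above the hit cutoff set in the primary screen, cut at about 8.5% in these data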
Large screens that a line does not name were inactive (follow-up assays come after a bar, where shown).

CCOc1ccc(CCNC(=O)c2cc3sccc3n2CC)cc1OC	none
COc1ccc(CC(=O)Nc2ccc3c(c2)OC2(CCCC2)O3)c(OC)c1	ADAM17 inh 11 | ADAM10 ctr inactive | ADAM17 confirm inactive
Cc1oc(-c2ccccc2)cc1C(=O)Nc1cccc(/C=C\C(=O)O)c1	none
COC1=C[C@H](C(=O)NCc2ccccc2)[C@H](C)[C@@H](c2ccccc2)CC1=O	none
O=C(CSc1nnc(CNC(=O)c2ccco2)o1)Nc1ccccc1	none
CC(=O)OC12CCCN(C1)/C(=C/c1cccnc1)C2 (centres undefined)	none
O=C1NC[C@@H](Cc2cccc3ccccc23)N(CCCCC2CCCCC2)C1=O	ADAM17 inh 11 | ADAM10 ctr inactive | ADAM17 confirm inactive
COc1ccc([N+](=O)[O-])cc1-c1[nH]c(-c2ccc(C(=O)O)cc2)nc1-c1ccccc1	none
CC(C)(C)c1ccc(S(=O)(=O)N2CCCC2C(=O)N2CCN(c3ccccc3)CC2)cc1 (centres undefined)	none
CCN(CC)S(=O)(=O)c1ccc(N2CCOCC2)c(NC(=O)c2ccc(OC)c([N+](=O)[O-])c2)c1	none
CC(C)C(C#CC1CC1)N(Cc1ccc2c(c1)OCO2)C(N)=NC(=O)/C=C/c1ccccc1 (centres undefined)	none
COc1ccccc1-c1cc(C(=O)Nc2sc3c(c2C#N)CCC(C)C3)c2ccccc2n1 (centres undefined)	ADAM17 inh 9.9 | ADAM10 ctr inactive | ADAM17 confirm inactive
CCOP(=O)(c1ccccc1)C(O)c1ccc(F)cc1 (centres undefined)	none
Cc1nc2sc(C(=O)NC3CC3)c(N)c2c(C)c1Cl	none
O=C(Nc1ccccc1Oc1ccccc1)c1cc([N+](=O)[O-])ccc1Cl	ADAM17 inh 8.9 | ADAM10 ctr inactive | ADAM17 confirm inactive
S=C(NCc1ccco1)Nc1ccc(Cl)c(Cl)c1	ADAM17 inh 10.0 | ADAM10 ctr inactive | ADAM17 confirm inactive
O=C(Nc1c(-c2ccc(C(F)(F)F)cc2)nc2ncccn12)C1CC1	none
CCOc1cc(N2CCOCC2)c(OCC)cc1NC(=O)CN1C(=O)NC2(CCc3ccccc32)C1=O (centres undefined)	ADAM17 inh 8.8 | ADAM10 ctr inactive | ADAM17 confirm inactive
NS(=O)(=O)c1cccc(NC(=O)COc2ncnc3c2cnn3-c2ccccc2)c1	none
COc1ccc(CCNC(=O)c2cc(-c3ccco3)nc3ccccc23)cc1	ADAM17 inh 9.5 | ADAM10 ctr inactive | ADAM17 confirm inactive
C[N+]1=C2N[C@@H](c3ccccc3)CC(=O)N2/C(=C\c2ccccc2)[C@@H]1Cc1ccccc1	none
O=C(COc1cccc(Cl)c1)NNC(=S)Nc1ccccc1	ADAM17 inh 9.8 | ADAM10 ctr inactive | ADAM17 confirm 9.7
Cc1ccc(C)n1NC(=O)c1cccc(Cl)c1	none
CC(C)(C)c1csc(NNC(=O)c2ccc(Br)cc2)n1	ADAM17 inh 8.7 | ADAM10 ctr inactive | ADAM17 confirm inactive
O=C(CSc1ccccc1)NC1CCCCN(Cc2cccc(Cl)c2)C1=O (centres undefined)	none
Cn1cc(C(=O)N/N=C/c2cccs2)c2ccccc21	ADAM17 inh 8.9 | ADAM10 ctr inactive | ADAM17 confirm inactive
O=C(c1c(Cl)nc2sccn12)N1CCN(c2cccc(Cl)c2)CC1	ADAM17 inh 9.1 | ADAM10 ctr inactive | ADAM17 confirm inactive
C[C@@H](NC(=O)c1nc[nH]c1C(=O)N[C@@H](Cc1ccccc1)C(=O)OC(C)(C)C)c1ccccc1	ADAM17 inh 10.0 | ADAM10 ctr 32.8 | ADAM17 confirm 14.1
COCCCNC(=O)C[C@H]1C[C@@]2(C(=O)OC)C(=C[C@H](COCc3ccccc3)O[C@@H]2C)N(Cc2ccccc2)C1=O	none
O=C(CC1SC(=O)N(c2ccccc2)C1=O)Nc1ccccc1 (centres undefined)	ADAM17 inh 9.3 | ADAM10 ctr inactive | ADAM17 confirm 16.0
COc1cc(CN(C2CCCCC2C)S(=O)(=O)c2ccc(S(=O)(=O)NC3CC3)cc2)cc(OC)c1OC (centres undefined)	none
Nc1ccc2nc(CCCCCCCCc3nc4ccc(N)cc4[nH]3)[nH]c2c1	ADAM17 inh 13 | ADAM10 ctr inactive | ADAM17 confirm inactive
O=C(CCC(=O)Nc1ccccc1)NCCO	ADAM17 inh 11 | ADAM10 ctr inactive | ADAM17 confirm inactive
O=C(Nc1ccccc1)Nc1nnc(Cc2ccccc2F)s1	none
Nc1[nH]c(C(=O)c2ccc(Br)cc2)c(-c2ccccn2)c1C(=O)NCCc1c[nH]c2ccccc12	ADAM17 inh 8.8 | ADAM10 ctr inactive | ADAM17 confirm 12
Cc1cccc(N2CCN(c3ccc(N4C(=O)CCCC4=O)cc3[N+](=O)[O-])CC2)c1C	ADAM17 inh 14 | ADAM10 ctr inactive | ADAM17 confirm inactive
O=C(Nc1ccncc1)Nc1cccc(Cl)c1Cl	none
C[C@H]1[C@@H](OC(=O)Nc2ccc(C#N)cc2)CC[C@@]23CCCN2C(=O)CCC[C@@H]13	none
COC[C@H]1CCCN1c1cccc2c1S(=O)(=O)N(C1CC1)CCCO2	none
Nc1[nH]c(C(=O)c2ccccc2)c(-c2ccccc2C(F)(F)F)c1C(=O)NCCc1c[nH]c2ccccc12	ADAM17 inh 9.4 | ADAM10 ctr inactive | ADAM17 confirm inactive
COC(=O)c1nn(-c2ccccc2)c(Sc2ccc(Br)cc2)c1/C=N/O	ADAM17 inh 11 | ADAM10 ctr inactive | ADAM17 confirm inactive
COc1cc(NS(=O)(=O)c2ccc(NS(=O)(=O)c3ccc(NC(C)=O)cc3)cc2)nc(OC)n1	none
O=C(NC1CCCCCCC1)c1c(O)c2ccccc2[nH]c1=O	ADAM17 inh 9.4 | ADAM10 ctr inactive | ADAM17 confirm inactive
O=C(Nc1ccc(S(=O)(=O)N2CCCCC2)cc1)c1ccc(CN2CCc3ccccc3C2)cc1	ADAM17 inh 8.8 | ADAM10 ctr inactive | ADAM17 confirm 9.6
CCCCN(CCCC)CCNC(=O)c1cn(C)c2ccc(S(=O)(=O)N3CCCC3)cc2c1=O	ADAM17 inh 9.4 | ADAM10 ctr inactive | ADAM17 confirm inactive
